From ChEMBL document CHEMBL4699473, “Discovery of Bispecific Antagonists of Retinol Binding Protein 4 That Stabilize Transthyretin Tetramers: Scaffolding Hopping, Optimization, and Preclinical Pharmacological Evaluation as a Potential Therapy for Two Common Age-Related Comorbidities” (J Med Chem, 2020)
Values after ≈ are worked out from the molar mass of the structure shown. Each block holds one compound with its values, some of them ahead of it. Active and inactive are the calls of the source. The calls are words filed in the database; no cut-off is given here.

Key:
Transthyretin [1] = biological target: T1, Transthyretin (Homo sapiens, UniProt P02766); assay: Stabilization of human His-tagged TTR (Gly21 to Glu147) expressed in HEK293 cells assessed as reduction in acid-induced protein aggregation by measuring increase in TTR monomer level at 50 uM incubated for 72 hrs at pH 4 by Western blot; type: cell-based
Method in brief: (§1)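 Human TTR (2 μL of 167 μM) incubated in 50 mM sodium acetate pH 4.0, 100 mM KCl, with or without 50 μM compound (DMSO vehicle), 72 h at 37 °C. Neutralized with 500 mM sodium phosphate pH 8.0 plus CHAPS, cross-linked, then run on SDS-PAGE and anti-TTR Western blot. Pixel volumes of high-molecular-weight and monomer bands quantified. At least three independent experiments; one-way ANOVA with Holm–Sidak test.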

[2] = biological target: T2, Retinol-binding protein 4 (Homo sapiens, UniProt P02753); assay: Displacement of [3H]-all-trans-retinol from biotinylated human urine derived RBP4 measured after 16 hrs by scintillation proximity assay
Transthyretin [3] = biological target: T1, Transthyretin; assay: Displacement of FITC-diclofenac from human plasma derived TTR measured after overnight incubation by fluorescence polarization assay; type: cell-free
Method in brief: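 Incubated overnight at 4 °C, then fluorescence polarization read. Nonspecific binding defined with 500 μM unlabeled diclofenac.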

[4] = Kinetic solubility of the compound in pH 7.4 PBS buffer by UV/VIS-HPLC method; type: physicochemical; conditions: read-out: Kinetic_solubility
Method in brief: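 Kinetic solubility measured in buffer at pH 7.4.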

[5] = Stability in Sprague-Dawley rat liver microsomes assessed as parent compound remaining measured after 30 mins; type: ADME, Microsome; conditions: 0.5 h
Method in brief: (§2)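 Parent compound remaining after 30 min incubation with human, rat, mouse or cynomolgus monkey liver microsomes, expressed as %.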

[6] = Stability in CD-1 mouse liver microsomes assessed as parent compound remaining measured after 30 mins; type: ADME, Microsome; conditions: 0.5 h; method in brief: as §2
[7] = Stability in cynomolgus monkey liver microsomes assessed as parent compound remaining measured after 30 mins; type: ADME, Macaca fascicularis, Microsome; conditions: 0.5 h; method in brief: as §2
[8] = Stability in human liver microsomes assessed as parent compound remaining measured after 30 mins; type: ADME, Microsome; conditions: 0.5 h; method in brief: as §2
CYP2C9 = CYP2C9 (Homo sapiens, UniProt P11712); assay: Inhibition of recombinant human CYP2C9 expressed in insect cell microsomes at 10 uM using 7-methoxy-4-trifluoromethylcoumarin as substrate measured after 15 to 45 mins in presence of NADPH by fluorescence assay relative to control; type: ADME, Microsome; conditions: probe 7-methoxy-4-trifluoromethylcoumarin, time 15-45 min
Sequence of CYP2C9 (P11712 whole entry): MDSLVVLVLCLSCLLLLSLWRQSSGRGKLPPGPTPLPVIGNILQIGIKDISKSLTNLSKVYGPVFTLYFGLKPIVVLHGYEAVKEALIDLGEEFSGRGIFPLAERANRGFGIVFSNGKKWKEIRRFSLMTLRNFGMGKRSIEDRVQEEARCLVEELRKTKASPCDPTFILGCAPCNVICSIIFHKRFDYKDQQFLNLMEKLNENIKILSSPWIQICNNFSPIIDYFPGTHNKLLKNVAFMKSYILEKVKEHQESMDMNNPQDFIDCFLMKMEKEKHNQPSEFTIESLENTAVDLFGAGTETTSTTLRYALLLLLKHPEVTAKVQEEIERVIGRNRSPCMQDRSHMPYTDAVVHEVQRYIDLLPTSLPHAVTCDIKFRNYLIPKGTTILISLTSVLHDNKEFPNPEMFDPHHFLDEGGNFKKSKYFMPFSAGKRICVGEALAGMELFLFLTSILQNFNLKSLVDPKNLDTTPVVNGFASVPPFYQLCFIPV

CYP2C19 = CYP2C19 (Homo sapiens, UniProt P33261); assay: Inhibition of recombinant human CYP2C19 expressed in insect cell microsomes at 10 uM using fluorescence probe as substrate measured after 15 to 45 mins in presence of NADPH by fluorescence assay relative to control; type: ADME, Microsome; conditions: time 15-45 min
Sequence of CYP2C19 (P33261 whole entry): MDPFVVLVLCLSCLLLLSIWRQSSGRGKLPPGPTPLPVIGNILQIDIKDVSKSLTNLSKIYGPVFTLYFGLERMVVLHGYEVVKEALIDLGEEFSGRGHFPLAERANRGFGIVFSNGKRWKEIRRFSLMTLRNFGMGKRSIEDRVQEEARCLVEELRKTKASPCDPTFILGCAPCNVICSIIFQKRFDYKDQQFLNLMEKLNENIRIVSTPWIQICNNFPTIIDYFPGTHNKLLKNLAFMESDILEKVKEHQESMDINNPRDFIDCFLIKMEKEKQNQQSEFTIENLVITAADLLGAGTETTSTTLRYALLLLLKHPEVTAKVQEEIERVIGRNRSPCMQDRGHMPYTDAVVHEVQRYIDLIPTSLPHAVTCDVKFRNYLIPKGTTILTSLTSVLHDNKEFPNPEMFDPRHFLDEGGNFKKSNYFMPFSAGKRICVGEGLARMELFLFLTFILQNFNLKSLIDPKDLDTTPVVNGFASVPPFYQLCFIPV

CYP2D6 = CYP2D6 (Homo sapiens, UniProt P10635); assay: Inhibition of recombinant human CYP2D6 expressed in insect cell microsomes at 10 uM using fluorescence probe as substrate measured after 15 to 45 mins in presence of NADPH by fluorescence assay relative to control; type: ADME, Microsome; conditions: time 15-45 min
Sequence of CYP2D6 (P10635 whole entry): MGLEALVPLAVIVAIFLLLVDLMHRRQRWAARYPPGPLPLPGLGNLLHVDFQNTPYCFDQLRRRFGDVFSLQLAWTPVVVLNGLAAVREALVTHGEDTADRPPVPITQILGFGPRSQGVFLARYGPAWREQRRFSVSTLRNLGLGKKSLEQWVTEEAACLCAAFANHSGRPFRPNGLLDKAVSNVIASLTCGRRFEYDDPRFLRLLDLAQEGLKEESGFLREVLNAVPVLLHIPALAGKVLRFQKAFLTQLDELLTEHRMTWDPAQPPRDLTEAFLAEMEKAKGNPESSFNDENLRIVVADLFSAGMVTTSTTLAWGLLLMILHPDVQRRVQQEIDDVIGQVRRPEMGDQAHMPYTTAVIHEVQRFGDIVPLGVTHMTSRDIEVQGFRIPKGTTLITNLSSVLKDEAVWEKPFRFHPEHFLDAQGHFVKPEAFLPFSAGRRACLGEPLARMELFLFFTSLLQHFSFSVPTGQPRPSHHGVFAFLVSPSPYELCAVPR

CYP3A4 = CYP3A4 (Homo sapiens, UniProt P08684); assay: Inhibition of recombinant human CYP3A4 expressed in insect cell microsomes at 10 uM using fluorescence probe as substrate measured after 15 to 45 mins in presence of NADPH by fluorescence assay relative to control; type: ADME, Microsome; conditions: time 15-45 min
Sequence of CYP3A4 (P08684 whole entry): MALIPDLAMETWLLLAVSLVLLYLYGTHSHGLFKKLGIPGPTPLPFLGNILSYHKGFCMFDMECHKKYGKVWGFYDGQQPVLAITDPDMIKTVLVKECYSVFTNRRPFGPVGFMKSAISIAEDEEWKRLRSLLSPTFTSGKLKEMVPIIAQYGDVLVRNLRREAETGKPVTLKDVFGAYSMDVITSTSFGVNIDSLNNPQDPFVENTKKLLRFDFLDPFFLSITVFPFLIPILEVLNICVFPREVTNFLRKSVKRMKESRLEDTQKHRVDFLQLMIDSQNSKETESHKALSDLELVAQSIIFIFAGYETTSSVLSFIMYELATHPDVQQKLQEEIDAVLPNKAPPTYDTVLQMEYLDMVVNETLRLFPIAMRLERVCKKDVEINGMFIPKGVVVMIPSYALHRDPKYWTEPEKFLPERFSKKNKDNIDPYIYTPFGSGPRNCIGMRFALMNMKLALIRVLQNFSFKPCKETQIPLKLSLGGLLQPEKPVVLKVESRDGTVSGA

[9] = Initial drug level in CD-1 mouse at 2 mg/kg, iv by LC-MS/MS analysis; type: ADME, organism-based; conditions: in vivo
Method in brief: (§3)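 Drug-naive adult male CD-1 mice, three per group, given a single IV 2 mg/kg dose in 3% dimethylacetamide/45% PEG300/12% ethanol/40% sterile water. Blood compound concentrations followed over time. C0 is the observed concentration at time zero, half-life is from the terminal elimination phase, and Vss is at steady state. Reported as mean (SD).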

[10] = Apparent terminal phase half life in CD-1 mouse at 2 mg/kg, iv by LC-MS/MS analysis; type: ADME, organism-based; conditions: in vivo; method in brief: as §3
[11] = Volume of distribution at steady state in CD-1 mouse at 2 mg/kg, iv by LC-MS/MS analysis; type: ADME, organism-based; conditions: in vivo; method in brief: as §3
[12] = Cmax in CD-1 mouse at 5 mg/kg, po administered via gavage by LC-MS/MS analysis; type: ADME, organism-based; parameters: route oral, dose 5 mg/kg; conditions: in vivo
Method in brief: (§4)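 Drug-naive adult male CD-1 mice, three per group, given a single oral 5 mg/kg dose in 2% Tween 80 in 0.9% saline. Compound levels measured in blood over time. Values are the mean (SD) of the PK parameters; %F is derived against the 2 mg/kg IV group.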

[13] = Tmax in CD-1 mouse at 5 mg/kg, po administered via gavage by LC-MS/MS analysis; type: ADME, organism-based; conditions: in vivo; method in brief: as §4
[14] = Apparent terminal phase half life in CD-1 mouse at 5 mg/kg, po administered via gavage by LC-MS/MS analysis; type: ADME, organism-based; conditions: in vivo; method in brief: as §4
[15] = AUC (infinity) in CD-1 mouse at 5 mg/kg, po administered via gavage by LC-MS/MS analysis; type: ADME, organism-based; parameters: route oral, time infinity, dose 5 mg/kg; conditions: in vivo; method in brief: as §4
[16] = Oral bioavailability in CD-1 mouse at 5 mg/kg administered via gavage by LC-MS/MS analysis; type: ADME, organism-based; conditions: in vivo; method in brief: as §4
[17] = In vivo antagonist activity at TTR-RBP4 complex in CD-1 mouse assessed as reduction in serum RBP4 level at 25 mg/kg, po administered via gavage measured after 6 hrs by ELISA relative to control; type: functional; parameters: scale not given: the % may be the effect or the level left
Method in brief: (§5)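 Male mice received a single oral dose of 25 mg/kg; serum RBP4 was followed over time, with the 6 h and 24 h points reported as % reduction. Three mice per group; values are mean ± SD.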

Mus musculus = assay: Effect on serum TTR level in CD-1 mouse at 25 mg/kg, po administered via gavage; type: functional, organism-based
[18] = In vivo antagonist activity at TTR-RBP4 complex in CD-1 mouse assessed as reduction in serum RBP4 level at 25 mg/kg, po administered via gavage measured after 24 hrs by ELISA relative to control; type: functional; parameters: scale not given: the % may be the effect or the level left; method in brief: as §5
Transthyretin [19] = biological target: T1, Transthyretin; assay: Stabilization of human His-tagged TTR (Gly21 to Glu147) expressed in HEK293 cells assessed as reduction in acid-induced protein aggregation by measuring reduction in high molecular aggregates at 50 uM incubated for 72 hrs at pH 4 by Western blot analysis relative to control; type: cell-based; method in brief: as §1
[20] = biological target: T2, Retinol-binding protein 4; assay: Displacement of [3H]-all-trans-retinol from MBP-tagged RBP4 (unknown origin) expressed in Escherichia coli assessed as reduction in untagged Eu-labelled TTR-RBP4 interaction measured after overnight incubation by HTRF assay

Structure (SMILES): CC1=C(/C=C/C(C)=C/C=C/C(C)=C/CO)C(C)(C)CCC1
Activity (Transthyretin [1]): Active

Structure (SMILES): COc1ccc(C(F)(F)F)c(OCC2CCN(c3nc(C)cc(C(=O)O)n3)C2)c1 (racemic)
IC50 [2]: > 3000 nM
IC50 (Transthyretin [3]): > 30000 nM

Structure (SMILES): Cc1cc(C(=O)O)nc(N2CCC(COc3cccc(Cl)c3C(F)(F)F)C2)n1 (racemic)
IC50 [2]: 180 nM
IC50 (Transthyretin [3]): 3900 nM

Structure (SMILES): Cc1cc(C(=O)O)nc(N2CCC(COc3ccccc3C(F)(F)F)C2)n1 (racemic)
solubility kinetic [4]: 187 µM (≈ 71.5 µg/mL)
Stabilty [5]: 93%
Stabilty [6]: 95%
Stabilty [7]: 103%
Stabilty [8]: 105%
inhibition at 10 µM (CYP2C9): 0%
inhibition at 10 µM (CYP2C19): 8%
inhibition at 10 µM (CYP2D6): 18.1%
inhibition at 10 µM (CYP3A4): 2.2%
C0 [9]: 9129 ng/mL
beta t1/2 [10]: 8.6 h
Vdss [11]: 0.518 L/kg
Cmax [12]: 3030 ng/mL
Tmax [13]: 0.83 h
t1/2 [14]: 9.9 h
AUC [15]: 52439 ng·h/mL
F [16]: 52%
Activity [17]: 81%
Activity (Mus musculus): inactive
Activity [18]: 64%
fold change (FC) (Transthyretin [19]): 4.7
Activity (Transthyretin [1]): Active

Structure (SMILES): O=C(O)c1ccc2nc(-c3cc(Cl)cc(Cl)c3)oc2c1
fold change (FC) (Transthyretin [19]): 3.6
Activity (Transthyretin [1]): Active

The next lines start with the values.

IC50 [2]: 1600 nM
IC50 (Transthyretin [3]): > 30000 nM
Structure (SMILES): Cc1cc(C(=O)O)nc(N2CCC(COc3cc(C(F)(F)F)cc(C(F)(F)F)c3)C2)n1 (racemic)

IC50 [2]: > 3000 nM
Structure (SMILES): Cc1cc(C(=O)O)nc(N2CC(Oc3ccccc3C(F)(F)F)C2)n1

IC50 [2]: 240 nM
IC50 [20]: 870 nM
IC50 (Transthyretin [3]): 3900 nM
Structure (SMILES): Cc1cc(C(=O)O)nc(N2CCC(COc3ccc(F)cc3C(F)(F)F)C2)n1 (racemic)
